Reference: ChEMBL document CHEMBL1123655, “Synthesis, cell growth inhibition, and antitumor screening of 2-(p-n-butylanilino)purines and their nucleoside analogues” (J Med Chem, 1987)
One block for each compound: values may come before it.

What was measured:
[1] = test system: HeLa; experiment: Compound (at a concentration of 100 uM) was evaluated for the effect on DNA synthesis by HeLa cells in culture and the percentage inhibition of [3H]- thymidine incorporation after 3h of addition was reported.; assay type: functional; details: Homo sapiens
Outline: (§1)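 Exponentially growing HeLa S3 cells (7×10^5 cells/mL, suspension) exposed to compound at 100 μM in Me2SO, or Me2SO alone, at 37 °C. After 3 h, [methyl-3H]thymidine added to 1 μCi/mL. After 30 min, quenched with cold PBS, pelleted, alkali hydrolysed (1 M NaOH, 65 °C, 1 h), TCA/pyrophosphate precipitated and filtered. Alkali-stable acid-insoluble counts give % inhibition versus solvent control.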

[2] = test system: HeLa; experiment: Compound was evaluated for the effect on DNA synthesis by HeLa cells in culture and the inhibition of [3H]- thymidine incorporation after 3h of addition; assay type: functional, cell-based; details: Homo sapiens
Outline: (§2)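 IC50 for [methyl-3H]thymidine incorporation into DNA of exponentially growing HeLa S3 suspension cells (7×10^5 cells/mL). Compounds in Me2SO, or Me2SO control, incubated 3 h at 37 °C, then label added at 1 μCi/mL for 30 min. Alkali-stable, acid-precipitable counts measured after NaOH (65 °C, 1 h) and TCA/pyrophosphate filtration.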

[3] = test system: HeLa; experiment: Compound was evaluated for the effect on [3H]- Uridine incorporation by HeLa cells and percentage inhibition into DNA; assay type: functional, Homo sapiens
Outline: (§3)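 HeLa S3 cells grown in suspension, exponential phase (7 × 10^5 cells/mL), given compound in Me2SO (Me2SO alone for controls) for 3 h at 37 °C, then [5,6-3H]uridine to 1 μCi/mL for 45 min. DNA: alkali-stable, TCA-precipitable counts after 1 M NaOH at 60 °C for 1 h. RNA: total acid-precipitable nucleic acid minus DNA counts. Percent inhibition relative to control.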

[4] = test system: HeLa; experiment: Compound was evaluated for the effect on [3H]- Uridine incorporation by HeLa cells and percentage inhibition into RNA; assay type: functional, Homo sapiens; outline: as §3
[5] = test system: HeLa; experiment: Effect on DNA synthesis by HeLa cells was determined by the percentage inhibition of [3H]- thymidine incorporation after 3h at 100 uM; assay type: functional; details: Homo sapiens; outline: as §1
[6] = test system: HeLa; experiment: Compound was evaluated for the effect on growth and macromolecule synthesis by HeLa cells and the cell growth inhibition; assay type: functional, cell-based; details: Homo sapiens
Outline: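 HeLa S3 cells (ca. 2.5×10^4 cells/mL), exponentially growing in Joklik's modified medium with 3.5% calf and 3.5% fetal bovine serum, preincubated 3 h at 37 °C in spinner flasks. Compound in Me2SO or solvent added, and cells counted at t=0 and after 72 h. IC50 derived from % growth inhibition.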

[7] = test system: HeLa; experiment: Effect on DNA synthesis by HeLa cells was determined by the percentage inhibition of [3H]- thymidine incorporation after 3h; assay type: functional, cell-based; details: Homo sapiens
[8] = test system: HeLa; experiment: Effect on growth and macromolecule synthesis by HeLa cells was determined as the percentage inhibition of [3H]- leucine incorporation after 3h of addition at 100 uM; assay type: functional; details: Homo sapiens
[9] = test system: HeLa; experiment: Effect on DNA synthesis by HeLa cells was determined by the percentage inhibition of [3H]- thymidine incorporation after 3h at 200 uM; assay type: functional, Homo sapiens
Outline: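 HeLa S3 cells in exponential suspension culture (7×10^5 cells/mL) treated at 200 μM in Me2SO, or Me2SO alone, at 37 °C. After 3 h, [methyl-3H]thymidine added to 1 μCi/mL for 30 min. Cells were then pelleted, NaOH hydrolysed at 65 °C, and TCA precipitated onto filters. Alkali-stable acid-precipitable radioactivity gives % inhibition against solvent control.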

[10] = test system: HeLa; experiment: Percent inhibition against [3H]uridine incorporation into DNA of HeLa cell after 45 mins of treatment; assay type: functional, Homo sapiens
Outline: (§4)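 Exponentially growing HeLa S3 cells (7×10^5 cells/mL) treated with compound in Me2SO (100 μM, or 10 μM where stated), or Me2SO alone, for 3 h at 37 °C. [5,6-3H]uridine then added to 1 μCi/mL for 45 min. DNA: counts remaining acid-precipitable after 1 M NaOH at 60 °C, 1 h. RNA: total TCA-precipitable counts minus the DNA counts.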

[11] = test system: HeLa; experiment: Percent inhibition against [3H]uridine incorporation into RNA of HeLa cell after 45 mins of treatment at 10 uM; assay type: functional; details: Homo sapiens; outline: as §4
[12] = test system: HeLa; experiment: Percent inhibition against [3H]uridine incorporation into RNA of HeLa cell after 45 mins of treatment; assay type: functional, Homo sapiens; outline: as §4
[13] = test system: HeLa; experiment: Compound (at a concentration of 100 uM) was evaluated for the effect on growth and macromolecule synthesis by HeLa cells and the percentage inhibition of [3H]- leucine incorporation after 3h of addition; assay type: functional; details: Homo sapiens
[14] = test system: HeLa; experiment: Compound was evaluated for the effect on DNA synthesis by HeLa cells in culture and the percentage inhibition of [3H]- thymidine incorporation after 3h of addition was reported at 100 uM; assay type: functional; details: Homo sapiens; outline: as §1
[15] = test system: HeLa; experiment: Percent inhibition against [3H]-Uridine incorporation into RNA of HeLa cell after 45 mins of treatment at 100 uM; assay type: functional; details: Homo sapiens; outline: as §4
[16] = test system: HeLa; experiment: Effect on DNA synthesis by HeLa cells was determined by the inhibition of [3H]- thymidine incorporation after 3h of addition; assay type: functional, cell-based; details: Homo sapiens; outline: as §2
[17] = test system: HeLa; experiment: Percent inhibition against [3H]-Uridine incorporation into DNA of HeLa cell after 45 mins of treatment at 100 uM; assay type: functional; details: Homo sapiens; outline: as §4

Compound: C[C@@]1(CO)[C@H](O)CC[C@@]2(C)[C@H]1CC[C@H]1C[C@@H]3C[C@@]12CC[C@]3(O)CO [APHIDICOLIN]
Inhibition [3]: 84%
Inhibition [4]: 0%

Compound: CCCCc1ccc(Nc2nc(S)c3ncn([C@@H]4C[C@@H](O)[C@H](CO)O4)c3n2)cc1
inhibition at 100 µM [5]: 63%

Compound: Oc1[nH]c(Nc2ccc3c(c2)CCC3)nc2ncnc1-2
inhibition at 100 µM [1]: 79%
IC50 [2]: 52 µM

Compound: CCCCc1ccc(Nc2nc3c(ncn3[C@@H]3C[C@@H](O)[C@H](CO)O3)c(=O)[nH]2)cc1 (stereo in doubt; 11)
Inhibition [9]: 53%

Compound: CCc1cc(Nc2nc(O)c3[nH]cnc3n2)ccc1C
inhibition at 100 µM [1]: 44%

Compound: CCCCc1ccc(Nc2nc3c(ncn3[C@@H]3C[C@@H](O)[C@H](CO)O3)c(=O)[nH]2)cc1 (stereo in doubt; 12)
inhibition at 200 µM ([9]; Homo sapiens, HeLa, 3 h): 46%

Compound: CCCCc1ccc(Nc2nc(S)c3ncn(COCCO)c3n2)cc1
inhibition at 100 µM [5]: 87%

Compound: CCCCc1ccc(Nc2nc(OC)c3ncn(COCCO)c3n2)cc1
inhibition at 100 µM [5]: 80%

Compound: CCCCc1ccc(Nc2nc3c(ncn3[C@H]3O[C@@H](CO)[C@H](O)[C@@H]3O)c(=O)[nH]2)cc1 (stereo in doubt; 14)
Inhibition [9]: 38%

Compound: CCCCc1ccc(Nc2nc3c(ncn3[C@H]3O[C@@H](CO)[C@H](O)[C@@H]3O)c(=O)[nH]2)cc1 (stereo in doubt; 13)
Inhibition [9]: 75%

Compound: CCCCc1ccc(Nc2nc3c(ncn3[C@@H]3C[C@@H](O)[C@H](CO)O3)c(=O)[nH]2)cc1
inhibition at 100 µM [15]: 91%
inhibition at 100 µM [5]: 86%
IC50 [16]: 37 µM
inhibition at 100 µM [17]: 91%
IC50 [6]: 25 µM
inhibition at 100 µM [8]: 7%

Compound: CCCCc1ccc(Nc2ncc3ncn([C@@H]4C[C@@H](O)[C@H](CO)O4)c3n2)cc1
inhibition at 100 µM [5]: 97%
IC50 [6]: 5 µM
IC50 [7]: 4.8 µM
inhibition at 100 µM [8]: 58%

The next lines start with results.

IC50 [2]: 30 µM
Compound: CCCCc1ccc(Nc2nc(OC)c3[nH]cnc3n2)cc1
inhibition at 100 µM [1]: 80%

IC50 [6]: 10.3 µM
IC50 [7]: 11 µM
Compound: CCCCc1ccc(Nc2nc(Cl)c3ncn([C@@H]4C[C@@H](O)[C@H](CO)O4)c3n2)cc1
inhibition at 100 µM [5]: 97%
inhibition at 100 µM [8]: 87%

IC50 [6]: 1.4 µM
IC50 [7]: 1 µM
Compound: CCCCc1ccc(Nc2nc(N)c3ncn([C@@H]4C[C@@H](O)[C@H](CO)O4)c3n2)cc1
inhibition at 100 µM [5]: 96%
Inhibition [10]: 81%
inhibition at 100 µM [8]: 56%
inhibition at 10 µM [11]: 73%

IC50 [2]: 23 µM
IC50 [6]: 40 µM
Compound: CCCCc1ccc(Nc2nc(N)c3[nH]cnc3n2)cc1
inhibition at 100 µM [1]: 92%
Inhibition [12]: 87%
Inhibition [10]: 93%
inhibition at 100 µM [13]: 47%

IC50 [7]: 8.5 µM
Compound: CCCCc1ccc(Nc2nc(N)c3ncn(COCCO)c3n2)cc1
inhibition at 100 µM [5]: 97%

IC50 [2]: 40 µM
Compound: CCCCc1ccc(Nc2nc(S)c3[nH]cnc3n2)cc1
inhibition at 100 µM [1]: 94%

IC50 [2]: 35 µM
Compound: CCCCc1ccc(Nc2nc(Cl)c3[nH]cnc3n2)cc1
inhibition at 100 µM [14]: 99%

IC50 [7]: 4.8 µM
Compound: CCCCc1ccc(Nc2ncc3ncn(COCCO)c3n2)cc1
inhibition at 100 µM [5]: 97%

IC50 [2]: 47 µM
Compound: CCCCc1ccc(Nc2nc3ncnc-3c[nH]2)cc1
inhibition at 100 µM [1]: 78%

IC50 [7]: 38 µM
Compound: CCCCc1ccc(Nc2nc(O)c3ncn(COCCO)c3n2)cc1
inhibition at 100 µM [5]: 81%

IC50 [2]: 32 µM
Compound: CCCCc1ccc(Nc2nc(SC)c3[nH]cnc3n2)cc1
inhibition at 100 µM [1]: 72%

IC50 [2]: 69 µM
IC50 [6]: 65 µM
Compound: CCCCc1ccc(Nc2nc(O)c3[nH]cnc3n2)cc1
inhibition at 100 µM [14]: 63%
Inhibition [12]: 76%
Inhibition [10]: 76%
inhibition at 100 µM [13]: 13%

IC50 [7]: 9 µM
Compound: CCCCc1ccc(Nc2nc(Cl)c3ncn(COCCO)c3n2)cc1
inhibition at 100 µM [5]: 99%
